From ChEMBL document CHEMBL4689842, “EUbOPEN Chemogenomics Library wave 1” (2021)
Where “and” joins values, the source holds several entries; their conditions need not be identical. Equal entries are not always repeated.

Test system: Fibroblast
Experiment: Multiplex assay against human fibroblast
Format: toxicity, cell-based
How it was run: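 Values for tubulin, mitochondrial-mass and membrane-permeability phenotypes are per cents of cells with healthy nuclei. These cells were identified by CellPathfinder machine-learning gating of live cells that had been stained at seeding with Hoechst33342, BioTracker Green Microtubule Cytoskeleton Dye, MitoTracker Red and Annexin V Alexa Fluor 680 and imaged on a CQ1 microscope at 37°C and 5% CO2 after compound addition. The gating first set Hoechst high-intensity objects apart from normal cells, then split normal cells into healthy, pyknosed or fragmented nuclei, and pyknosed cells into mitotic or apoptotic.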

[1] = 12 h, 1 µM, compound concentration 1 uM, replicate 1
[2] = 12 h, 1 µM, compound concentration 1 uM, replicate 2
[3] = 12 h, 10 µM, compound concentration 10 uM, replicate 1
[4] = 12 h, 10 µM, compound concentration 10 uM, replicate 2
[5] = 24 h, 1 µM, compound concentration 1 uM, replicate 1
[6] = 24 h, 1 µM, compound concentration 1 uM, replicate 2
[7] = 24 h, 10 µM, compound concentration 10 uM, replicate 1
[8] = 24 h, 10 µM, compound concentration 10 uM, replicate 2
[9] = 48 h, 1 µM, compound concentration 1 uM, replicate 1
[10] = 48 h, 1 µM, compound concentration 1 uM, replicate 2
[11] = 48 h, 10 µM, compound concentration 10 uM, replicate 1
[12] = 48 h, 10 µM, compound concentration 10 uM, replicate 2

O=C(Cc1ccc(-c2ccc(OCCN3CCOCC3)cc2)cn1)NCc1ccccc1 [TIRBANIBULIN]
Population Apoptotic (%) [1]: 71%
Population Fragmented Nuclei (%) [1]: 20%
Population Healthy Nuclei (%) [1]: 47%
Population Hoechst High Intensity Objects (%) [1]: 16%
Population Membrane Permeable-Phenotype (%) [1]: 18%
Population Mitochondria Different-Phenotype (%) [1]: 9%
Population Mitotic Cells (%) [1]: 28%
Population Normal (%) [1]: 83%
Population Pyknosed Nuclei (%) [1]: 31%
Population Tubulin-Different-Phenotype (%) [1]: 12%
Total Cell Count [1]: 80
Population Apoptotic (%) [2]: 0%
Population Fragmented Nuclei (%) [2]: 5%
Population Healthy Nuclei (%) [2]: 90%
Population Hoechst High Intensity Objects (%) [2]: 12%
Population Membrane Permeable-Phenotype (%) [2]: 9%
Population Mitochondria Different-Phenotype (%) [2]: 21%
Population Mitotic Cells (%) [2]: 100%
Population Normal (%) [2]: 87%
Population Pyknosed Nuclei (%) [2]: 4%
Total Cell Count [2]: 108
Population Apoptotic (%) [3]: 66%
Population Fragmented Nuclei (%) [3]: 30%
Population Healthy Nuclei (%) [3]: 39%
Population Hoechst High Intensity Objects (%) [3]: 15%
Population Membrane Permeable-Phenotype (%) [3]: 17%
Population Mitochondria Different-Phenotype (%) [3]: 13%
Population Mitotic Cells (%) [3]: 33%
Population Normal (%) [3]: 84%
Population Pyknosed Nuclei (%) [3]: 29%
Population Tubulin-Different-Phenotype (%) [3]: 28%
Total Cell Count [3]: 134
Population Apoptotic (%) [4]: 50%
Population Fragmented Nuclei (%) [4]: 13%
Population Healthy Nuclei (%) [4]: 78%
Population Hoechst High Intensity Objects (%) [4]: 10%
Population Membrane Permeable-Phenotype (%) [4]: 4%
Population Mitochondria Different-Phenotype (%) [4]: 19%
Population Mitotic Cells (%) [4]: 50%
Population Normal (%) [4]: 89%
Population Pyknosed Nuclei (%) [4]: 7%
Population Tubulin-Different-Phenotype (%) [4]: 12%
Total Cell Count [4]: 81
Population Apoptotic (%) [5]: 57%
Population Fragmented Nuclei (%) [5]: 29%
Population Healthy Nuclei (%) [5]: 44%
Population Hoechst High Intensity Objects (%) [5]: 14%
Population Membrane Permeable-Phenotype (%) [5]: 37%
Population Mitochondria Different-Phenotype (%) [5]: 9%
Population Mitotic Cells (%) [5]: 42%
Population Normal (%) [5]: 85%
Population Pyknosed Nuclei (%) [5]: 26%
Population Tubulin-Different-Phenotype (%) [5]: 18%
Total Cell Count [5]: 84
Population Apoptotic (%) [6]: 61%
Population Fragmented Nuclei (%) [6]: 16%
Population Healthy Nuclei (%) [6]: 66%
Population Hoechst High Intensity Objects (%) [6]: 9%
Population Membrane Permeable-Phenotype (%) [6]: 6%
Population Mitochondria Different-Phenotype (%) [6]: 44%
Population Mitotic Cells (%) [6]: 38%
Population Normal (%) [6]: 90%
Population Pyknosed Nuclei (%) [6]: 17%
Population Tubulin-Different-Phenotype (%) [6]: 10%
Total Cell Count [6]: 155
Population Apoptotic (%) [7]: 54%
Population Fragmented Nuclei (%) [7]: 42%
Population Healthy Nuclei (%) [7]: 37%
Population Hoechst High Intensity Objects (%) [7]: 13%
Population Membrane Permeable-Phenotype (%) [7]: 17%
Population Mitochondria Different-Phenotype (%) [7]: 8%
Population Mitotic Cells (%) [7]: 45%
Population Normal (%) [7]: 86%
Population Pyknosed Nuclei (%) [7]: 20%
Population Tubulin-Different-Phenotype (%) [7]: 35%
Total Cell Count [7]: 138
Population Apoptotic (%) [8]: 66%
Population Fragmented Nuclei (%) [8]: 19%
Population Healthy Nuclei (%) [8]: 57%
Population Hoechst High Intensity Objects (%) [8]: 10%
Population Membrane Permeable-Phenotype (%) [8]: 10%
Population Mitochondria Different-Phenotype (%) [8]: 40%
Population Mitotic Cells (%) [8]: 33%
Population Normal (%) [8]: 89%
Population Pyknosed Nuclei (%) [8]: 23%
Population Tubulin-Different-Phenotype (%) [8]: 13%
Total Cell Count [8]: 82
Population Apoptotic (%) [9]: 50%
Population Fragmented Nuclei (%) [9]: 40%
Population Healthy Nuclei (%) [9]: 47%
Population Hoechst High Intensity Objects (%) [9]: 14%
Population Membrane Permeable-Phenotype (%) [9]: 31%
Population Mitochondria Different-Phenotype (%) [9]: 2%
Population Mitotic Cells (%) [9]: 50%
Population Normal (%) [9]: 85%
Population Pyknosed Nuclei (%) [9]: 12%
Population Tubulin-Different-Phenotype (%) [9]: 7%
Total Cell Count [9]: 94
Population Apoptotic (%) [10]: 71%
Population Fragmented Nuclei (%) [10]: 35%
Population Healthy Nuclei (%) [10]: 59%
Population Hoechst High Intensity Objects (%) [10]: 10%
Population Membrane Permeable-Phenotype (%) [10]: 18%
Population Mitochondria Different-Phenotype (%) [10]: 7%
Population Mitotic Cells (%) [10]: 28%
Population Normal (%) [10]: 89%
Population Pyknosed Nuclei (%) [10]: 4%
Population Tubulin-Different-Phenotype (%) [10]: 15%
Total Cell Count [10]: 170
Population Apoptotic (%) [11]: 48%
Population Fragmented Nuclei (%) [11]: 38%
Population Healthy Nuclei (%) [11]: 34%
Population Hoechst High Intensity Objects (%) [11]: 17%
Population Membrane Permeable-Phenotype (%) [11]: 21%
Population Mitochondria Different-Phenotype (%) [11]: 7%
Population Mitotic Cells (%) [11]: 51%
Population Normal (%) [11]: 82%
Population Pyknosed Nuclei (%) [11]: 26%
Population Tubulin-Different-Phenotype (%) [11]: 29%
Total Cell Count [11]: 143
Population Apoptotic (%) [12]: 66%
Population Fragmented Nuclei (%) [12]: 44%
Population Healthy Nuclei (%) [12]: 53%
Population Membrane Permeable-Phenotype (%) [12]: 15%
Population Mitochondria Different-Phenotype (%) [12]: 5%
Population Mitotic Cells (%) [12]: 33%
Population Pyknosed Nuclei (%) [12]: 2%
Population Tubulin-Different-Phenotype (%) [12]: 22%
Total Cell Count [12]: 164

Cn1nc(C(=O)NCc2ccc(C(=O)O)cc2)cc1-c1ccc2[nH]ccc2c1 [BI 4395]
Population Apoptotic (%) [3]: 77% and 69%
Population Fragmented Nuclei (%) [3]: 29% and 28%
Population Healthy Nuclei (%) [3]: 57%
Population Hoechst High Intensity Objects (%) [3]: 12% and 19%
Population Mitochondria Different-Phenotype (%) [3]: 3% and 2%
Population Mitotic Cells (%) [3]: 22% and 30%
Population Normal (%) [3]: 87% and 80%
Population Pyknosed Nuclei (%) [3]: 13% and 14%
Population Tubulin-Different-Phenotype (%) [3]: 9% and 4%
Total Cell Count [3]: 190 and 199
Population Apoptotic (%) [4]: 42% and 100%
Population Fragmented Nuclei (%) [4]: 43% and 54%
Population Healthy Nuclei (%) [4]: 38% and 39%
Population Hoechst High Intensity Objects (%) [4]: 29% and 49%
Population Membrane Permeable-Phenotype (%) [4]: 26% and 9%
Population Mitochondria Different-Phenotype (%) [4]: 13% and 0%
Population Normal (%) [4]: 70% and 50%
Total Cell Count [4]: 55 and 104
Population Apoptotic (%) [7]: 71% and 69%
Population Fragmented Nuclei (%) [7]: 29% and 27%
Population Healthy Nuclei (%) [7]: 58% and 57%
Population Hoechst High Intensity Objects (%) [7]: 12% and 17%
Population Membrane Permeable-Phenotype (%) [7]: 9% and 5%
Population Mitochondria Different-Phenotype (%) [7]: 2% and 0%
Population Mitotic Cells (%) [7]: 28% and 30%
Population Normal (%) [7]: 87% and 82%
Population Pyknosed Nuclei (%) [7]: 14%
Population Tubulin-Different-Phenotype (%) [7]: 7% and 4%
Total Cell Count [7]: 202 and 211
Population Fragmented Nuclei (%) [8]: 75% and 51%
Population Healthy Nuclei (%) [8]: 25% and 37%
Population Hoechst High Intensity Objects (%) [8]: 44% and 38%
Population Membrane Permeable-Phenotype (%) [8]: 15%
Population Mitochondria Different-Phenotype (%) [8]: 15% and 7%
Population Mitotic Cells (%) [8]: 0%
Population Normal (%) [8]: 55% and 61%
Population Pyknosed Nuclei (%) [8]: 0% and 11%
Population Tubulin-Different-Phenotype (%) [8]: 15% and 38%
Total Cell Count [8]: 94 and 57
